Screens deposited in PubChem BioAssay by several laboratories.
MPTP block: mitochondrial permeability transition pore inhibitors, primary screen, biochemical, isolated mouse mitochondria, absorbance | Ca2+ swelling absorbance, 30 min | inhibition, % at 10 µM | actives 1.4% (n = 360,000) | AID 602449, 2012;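 active means inhibition of 50% or more, scaled per plate between neutral and stimulator controls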;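 further: 0% = DMSO wells given calcium and 100% = 1 mM EGTA wells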
ATG4B inhibitor: ATG4B protease inhibitors, primary screen, biochemical, fluorescence, uHTS; Cysteine protease ATG4B (Homo sapiens), Q9Y4P1; ATG4B cleavage of LC3-PLA2, NBD-HPC fluorescence, 1 h; inhibition, % at 8.33 µM; actives 0.51% (n = 340,000); in the data active means inhibition above about 40%
MC4R ag barr: MC4R agonists recruiting beta-arrestin, primary screen, cell-based, luminescence, agonist arm of biased-ligand search; Melanocortin receptor 4 (Homo sapiens), P32245; U2OS MC4R beta-arrestin complementation; percent of melanotan II response, DMSO zero; activation, % at 8.9 µM; actives 0.98% (n = 360,000); AID 540308, 2011;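 active means activation above a per-plate cutoff, the mean activation of sample wells on that plate plus 3 SD, cut at about 8% in these data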
Target sequence (P32245 whole entry, looked up): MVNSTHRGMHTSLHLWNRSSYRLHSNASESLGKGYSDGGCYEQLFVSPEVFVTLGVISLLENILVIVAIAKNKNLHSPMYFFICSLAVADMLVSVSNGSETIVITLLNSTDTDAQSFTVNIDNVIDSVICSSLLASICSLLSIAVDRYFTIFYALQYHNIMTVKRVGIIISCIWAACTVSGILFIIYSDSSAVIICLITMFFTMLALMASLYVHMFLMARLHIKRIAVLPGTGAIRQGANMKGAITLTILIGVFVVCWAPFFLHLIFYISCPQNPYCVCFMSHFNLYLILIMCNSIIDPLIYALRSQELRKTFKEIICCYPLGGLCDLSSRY
MC4R antagonist: MC4R antagonists of cAMP signaling, primary screen, cell-based, TR-FRET, antagonist arm of biased-ligand search; inhibition, % at 6.5 µM; MC4R-expressing cells, MTII-stimulated cAMP, LANCE TR-FRET; actives 0.48% (n = 360,000); AID 540295, 2011; Melanocortin receptor 4 (Homo sapiens), P32245;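 active means inhibition above its plate's cutoff, the mean of tested wells on that plate plus 3 SD, cut at about 29% in these data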;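 further: 0% = Melanotan II alone and 100% = Melanotan II plus saturating MCL0020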
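system = U2OS cells with stable human MC4R expression | also added = Melanotan II challenge after compound preincubation | dosing = one concentration, 6.5 µM nominal | incubation = compound 30 min, challenge 1 h, detection 1 h | measured by = TR-FRET with Eu-cAMP and labeled anti-cAMP, 671 nm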
SMARCA2 act: SMARCA2 (BRM) function activators, primary screen, cell-based, luminescence, high throughput | actives 1% (n = 370,000) | MG213 cells, MMTV-luciferase reporter, dexamethasone, overnight | activation, % at 9.1 µM; in the data active means activation above about 7.8%;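 further: 0% = vehicle wells and 100% = reference activator wells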
Rh123 counter: fluorescence retest of MPTP screen hits in isolated mitochondria, single concentration; AID 624504, 2012; inhibition, % at 10 µM; shares compounds with MPTP block; membrane potential, Rhodamine 123 fluorescence; actives 78% (n = 5,000); in the data active means inhibition above about 22%;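 further: 0% = DMSO vehicle and 100% = positive control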
MPTP swell DR: mitochondrial permeability transition pore inhibitors, dose response, biochemical, absorbance, uHTS hits. shares compounds with MPTP block. isolated mitochondria swelling. IC50, µM. actives 58% (n = 780); in the data active means IC50 below about 20 µM
MPTP counter DR: fluorescent counter-screen in isolated mitochondria, dose response, counter-screen for MPTP inhibitor project, biochemical, fluorescence, uHTS hits. shares compounds with MPTP block. isolated mitochondria counterscreen, fluorescence read-out. IC50, µM. actives 49% (n = 780); in the data active means IC50 below about 80 µM
An asterisk follows results filed as active; i = inactive; nt = not tested or not shown. In the library only some 4.1% were active in any assay of this set; here they are far more common.

SMILES	MPTP block	ATG4B inhibitor	MC4R ag barr	MC4R antagonist	SMARCA2 act	Rh123 counter	others
CC(Cc1cccs1)NC(=O)Nc1ccc(Cl)c(Cl)c1 (centres undefined)	96*	1	-2	6	-2	94*
O=C(CSc1ccc(Cl)cc1)Nc1cccc(-c2nnc(-c3ccco3)o2)c1	70*	-11	4	8	-2	59*
CCn1nc(NC(=O)c2ccncc2)c2cc3cccc(C)c3nc21	2	-25	0	11	4	nt
CCCc1nc2sc3c(c2c(=O)n1NC(=O)c1ccco1)CC(C)(C)OC3	0	3	-2	-5	-1	nt
COc1ccc(-c2cc(-c3nnc(SCC(=O)Nc4cccc(Cl)c4C)n3N)[nH]n2)cc1	nt	nt	nt	nt	-5	nt
CCCCCn1nnnc1C1(C)CSCC(=O)N1Cc1ccco1 (centres undefined)	nt	nt	nt	nt	1	nt
Cc1ccc(SCC(=O)Nc2cccc(-c3nnc(-c4ccco4)o3)c2)cc1	1	-11	0	6	1	nt
COc1ccc(-c2cc3cccc(OC)c3oc2=O)cc1	0	-10	-1	-4	3	nt
CC1(C)CC(NC(=O)c2cccc(S(=O)(=O)N(Cc3ccccc3)c3ccccc3)c2)CC(C)(C)N1	83*	-6	-4	5	1	-17	MPTP swell DR=9.5*;MPTP counter DR=>80
CC(C)(C)c1ccc(C(=O)Nc2cccc([N+](=O)[O-])c2)cc1	95*	6	6	16	6	85*
CCCCc1ccc(NC(=S)NCc2ccc(OC)cc2)cc1	57*	-11	6	12	-2	75*
Cc1ccccc1OCCSCc1nc2ccccc2[nH]1	79*	-4	0	2	-3	67*
O=C(Nc1cccs1)Nc1c(F)c(F)c(F)c(F)c1F	96*	5	0	8	-2	84*
COc1ccc(CCNC(=O)C2CCCN(Cc3nc(-c4ccccc4C)oc3C)C2)cc1OC (centres undefined)	59*	-4	-1	-1	-3	8	MPTP swell DR=18*;MPTP counter DR=35*
O=C(Nc1ccc(Cl)c(Cl)c1)c1cccc(S(=O)(=O)NCc2cccnc2)c1	104*	-4	-3	10	-6	84*
CC(=O)Nc1nc2ncccn2c1-c1ccc(C)cc1	nt	nt	nt	nt	4	nt
COc1cccc(CNC(=O)Cn2c(-c3ccccc3)cc(C(C)=O)c2C)c1OC	nt	nt	nt	nt	0	nt
Cc1ccccc1OCCNC(=O)CSc1ccc(C(F)(F)F)cc1[N+](=O)[O-]	93*	3	1	-4	-3	73*
CCCCCCN1CCS(=O)(=O)N(Cc2ccc(C)cc2)C(C(=O)OC)C1 (centres undefined)	nt	nt	nt	nt	-1	nt
CN1CC=C(c2ccc(C(F)(F)F)cc2)N(c2ccc(Br)cc2)C1=O	nt	nt	nt	nt	2	nt
N#C/C(=N\Nc1cccc(C(F)(F)F)c1)C(=O)c1csc(-c2cccnc2)n1	84*	27	-3	22	-4	61*
COc1ccccc1NC(=O)NC(N)=O	-1	-7	3	8	2	nt
O=C(CCCOC(=O)c1cccnc1Cl)c1ccc(Br)cc1	0	-7	0	3	-3	nt
CC(=O)N1c2ccccc2C(C)=NCC1C(=O)NC1CCCCC1 (centres undefined)	nt	nt	nt	nt	-1	nt
CC(=O)c1ccc(NC(=S)NC(C)CCc2ccccc2)cc1 (centres undefined)	89*	-8	2	1	-1	93*
SMILES	MPTP block	ATG4B inhibitor	MC4R ag barr	MC4R antagonist	SMARCA2 act	Rh123 counter	others
Oc1cccc2c(NC(=S)Nc3ccc(OC(F)F)cc3)cccc12	62*	-20	-3	4	-1	80*
O=C(NC1CCCCN(Cc2cccc(Cl)c2)C1=O)c1ccccc1 (centres undefined)	nt	nt	nt	nt	-2	nt
O=C(O)c1cc(S(=O)(=O)Nc2cc(Cl)ccc2Oc2ccccc2)ccc1O	72*	15	-2	6	3	86*
Cc1ccc(-c2nc(NCc3ccco3)c3ccccc3n2)cc1	23	-3	-2	-5	6	nt
CC(C)(C)c1nc(N2CCN(C(=O)c3ccco3)CC2)c2nnn(Cc3ccccc3)c2n1	54*	15	0	2	-2	69*
Cc1cc(C)c2oc(C(=O)Nc3ccc(S(=O)(=O)N4CCC(C)CC4)cc3)cc(=O)c2c1	60*	-20	-3	-1	0	-8	MPTP swell DR=>100;MPTP counter DR=>80
COc1ccccc1N1CCN(C(=O)c2cc3c(C)nn(-c4ccccc4)c3s2)CC1	nt	nt	nt	nt	-5	nt
CC1=NOC(=O)/C1=C\c1ccc(-c2ccc(Cl)c(C(=O)O)c2)o1	-1	8	1	-4	1	nt
CC(Oc1ccc(C(=O)NCCc2ccccc2)cc1)C(=O)O (centres undefined)	-2	-7	0	3	-2	nt
CCc1nnc(NC(=O)c2cccc(S(=O)(=O)N(C)c3ccccc3)c2)s1	3	-3	1	7	-2	nt
COC(=O)[C@]12C[C@H](CC(=O)N3CCCCC3)C(=O)N(CCC3=CCCCC3)C1=C[C@H](C(C)(C)C)O[C@@H]2C	nt	nt	nt	nt	1	nt
Cn1cccc1C(=O)N1CCN(S(=O)(=O)c2ccc(Cl)s2)CC1	nt	nt	nt	nt	-3	nt
COc1ccc(F)cc1-c1cc(C(=O)NCc2ccc(C(F)(F)F)cc2)[nH]n1	0	nt	4	2	-3	nt
CN1OC[C@@H]2CN(C(=O)c3ccc([N+](=O)[O-])cc3)[C@H](c3ccccc3Br)C[C@@H]21	nt	nt	nt	nt	-6	nt
CCN1CCN(c2ncc(C(=O)Nc3cc(Cl)ccc3OC)c3ccccc23)CC1	78*	-6	0	4	3	-11	MPTP swell DR=i;MPTP counter DR=>80
COc1ccccc1NC(=O)Cc1csc(NC(=S)Nc2ccccc2)n1	79*	14	1	9	-3	71*
CCOC(=O)c1ccc(Oc2cn[nH]c2-c2ccc(O)cc2O)cc1	55*	-5	-1	6	-5	26*
Cc1ccc(C(=O)NC2CCCCN(Cc3ccc(Cl)cc3)C2=O)c(C)c1 (centres undefined)	nt	nt	nt	nt	-3	nt
COc1cccc(NC(=O)Nc2nc(SC(C)(C)C)ns2)c1	93*	2	1	-5	-3	77*
COC(=O)c1cc(-c2cccc(OC(F)(F)F)c2)c(=O)n2c1CCC2	nt	nt	nt	nt	1	nt
COC(=O)c1ccc(NC(=S)NCCC2=CCCCC2)cc1	89*	4	5	-4	-5	87*
